Results of several laboratories.
Compare with care: the assays were run in different laboratories.
Observed: cell growth or viability

CO[C@]12C[C@@H](COC(=O)c3cncc(Br)c3)CN(C)[C@@H]1Cc1cn(C)c3cccc2c13
IC50 (SUNE1; MTT; 48 h): 12200 nM

Cc1c(C(=O)O)ccc2c3n(nc12)[C@@H]1[C@H](C3)N(CC2CC2)[C@@]2(C(=O)Nc3cc(Cl)ccc32)[C@H]1c1cccc(Cl)c1F
GI50 (UACC-812; resazurin): 27 nM

CC1(C)CCC(CN2CCN(c3ccc(C(=O)NS(=O)(=O)c4ccc(NCC5CCOCC5)c([N+](=O)[O-])c4)c(Oc4cnc5[nH]ccc5c4)c3)CC2)=C(c2ccc(Cl)cc2)C1
IC50 (OCI-Ly10; ATP luminescence; 48 h): 19 nM

O=C(NO)c1ccc(CNc2nc3cccc(-c4ccc5c(c4)OCO5)n3n2)cc1
GI50 (KM12; SRB): 560 nM

COc1cc2nc(N3CCN(C(=O)c4ccco4)CC3)nc(N)c2cc1OC
IC50 (SUNE1; MTT; 48 h): 27400 nM

O=C(Nc1cnn2ccc(N3CCC[C@@H]3c3cc(F)ccc3F)nc12)N1CC[C@H](O)C1
IC50 (KM12; ATP luminescence; 72 h): 10 nM

C=CC(=O)NC1CCN(c2ncc3ncnc(Nc4ccc(Oc5ccc6c(c5)ncn6C)c(C)c4)c3n2)CC1
EC50 (Daoy): 74.4 nM

CC(C)c1ccccc1[C@@H]1CCCN1C1CC2(CCN(c3ccc(C(=O)NS(=O)(=O)c4ccc(NC[C@H]5CC[C@](C)(O)CC5)c([N+](=O)[O-])c4)c(Oc4cnc5[nH]ccc5c4)c3)CC2)C1
IC50 (OCI-Ly10; ATP luminescence; 48 h): 2.6 nM
